Among the data in the RNAGym collection of RNA variant scans (doi:10.1126/science.aae0568) are yeast fitness values, retold here.

B1: tRNA (parent)
chain: GUUCCGUUGGCGUAAUGGUAACGCGUCUCCCUCCUAAGGAGAAGACUGCGGGUUCGAGUCCCGUACGGAACG

This sample holds only a part of the variants without activity. Some results are limits rather than exact numbers.

The variants in this data set derive from B1. Briefly: yeast fitness relative to wild type (ratio to wild type); higher = fitter; tRNA-Arg(CCU), competitive growth, 37 C, YPD. An outline of the steps:
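Gene amplicons from the start population and from each of six end populations were read by 100-nucleotide paired-end sequencing. Those end populations came from pooled Saccharomyces cerevisiae strains carrying tRNA-Arg(CCU) gene variants at the native locus, competed in YPD at 37°C for 24 hours. Fitness relative to wild type was worked out from changes in genotype frequencies. Genotypes needed ≥ 100 starting reads, and estimates < 0.5 were set to 0.5.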
In the case of C4U C5G C11A C66A, the yeast fitness was at most 0.5. Turning to C4U C31G C34G A43U G68C A69G, the yeast fitness was at most 0.5.

For the variant C4U C30U, the yeast fitness amounted to 0.931. Under C4U C30G stands 0.801. As for C4U C31U A45C C46U, the yeast fitness came to 1.01. As to C4U C11G G18A G23C U47G G50A, the yeast fitness is at most 0.5. Consider C4U C22U U35C G56A A70C, for which the yeast fitness is at most 0.5. For C4U C24U G56C the value was 0.505; for C4U A45G C61G A65C A70U, at most 0.5.

In the case of C4U C34A C62U, the yeast fitness turned out to be 0.566. Under C4U A36G G44C stands 0.765; under C4U C30U G48C G68C, at most 0.5; under C4U C5A C46U, 0.655. For C4U C11G C22G C55G G63C the value was at most 0.5; for C4U C24A A57G A70C, at most 0.5; for C4U C5U G18A G25A C33U G48A G52A A65C G68A, at most 0.5. For C4U C27U U32C the value was 0.615; for C4U C30U G38A G68C, at most 0.5. As to C4U C24G A57G, the yeast fitness was at most 0.5. As to C4U C27U C33A A45C U54A, the yeast fitness was at most 0.5. For C4U A65G C66U the value was 0.787; for C4U C30U C62A, at most 0.5. In the case of C4U C29U, the yeast fitness amounted to 1. With C4U C29G, the yeast fitness stood at 0.608.

C4U A20G A40U A70G: the yeast fitness was at most 0.5. For C4U C5U C46G, the yeast fitness came to 0.515.

For the variant C4U A37C G48C G50C, the yeast fitness was at most 0.5. Regarding C4U A40U, the yeast fitness worked out at 0.898. Regarding C4U A40C, the yeast fitness turned out to be 0.835. Under C4U C11A A37C C49U C60G A70C stands at most 0.5; under C4U C11G C29U G48A G52A, at most 0.5; under C4U C5A U13A C31U C34U C55A G58A, at most 0.5. For C4U C22U C66U the value was 0.624; for C4U A40G C62U, 0.667; for C4U C11U A45G, 0.687. For C4U C11U A45C the value was 0.7; for C4U C24G C55G U64A, at most 0.5. Take C4U A57U U59C: the yeast fitness was 0.54. Under C4U C22G C24U C62G stands at most 0.5; under C4U A65U, 1.04. As for C4U C31G A37G, the yeast fitness was found to be 0.526. Under C4U C5G C29U stands 0.541; under C4U C33G C60G, at most 0.5; under C4U A37U G52C A65C, at most 0.5. For C4U C30U U53G G56C C62G, the yeast fitness was at most 0.5. Under C4U C11U U28A C29G G51A G56A G67C stands at most 0.5; under C4U C34G G63C A69C, at most 0.5. For C4U C11G C34U U53C the value was at most 0.5. For C4U C22U C33U A42C the value was 0.668; for C4U C29U C31U U59C, at most 0.5; for C4U C22G G67A, 0.689. With C4U A21C G41U, the yeast fitness came out at 0.625.

Turning to C4U A21G U47C A70G, the yeast fitness is at most 0.5. Consider C4U C29U G39C, for which the yeast fitness was 0.536.

For the variant C4U C30A A65G G67C, the yeast fitness is at most 0.5. For C4U C30A A42U the value was 0.529; for C4U C30A A42C, 0.582; for C4U C34G G52A A69C, at most 0.5.

With C4U C24A C60G C66U, the yeast fitness was at most 0.5. Under C4U C5G U28C stands 0.783; under C4U C29A A36C A40U G51A, 0.588.

On to C4U C11A, for which the yeast fitness was found to be 0.61. For C4U C11G the value was 0.692.

Turning to C4U C11U, the yeast fitness stood at 0.969.

Consider C4U C31G, for which the yeast fitness is 0.868. As for C4U C31A, the yeast fitness was 0.827. As for C4U C29A G38A A69U, the yeast fitness is at most 0.5. In the case of C4U A20U A40U G56C, the yeast fitness is at most 0.5.

On to C4U A20U C29G C49G G63C, for which the yeast fitness was at most 0.5.

As for C4U A37U C49U, the yeast fitness was determined as 0.563. For C4U C27A A40C the value was at most 0.5; for C4U C22G U35C, 0.641. Under C4U C31G A65U G67C stands at most 0.5; under C4U C11A G39A G51A, at most 0.5; under C4U C29A C61G A70U, 0.588. For C4U A21U U28C G52C A57C, the yeast fitness is at most 0.5.

For the variant C4U C30A A36G, the yeast fitness amounted to 0.839. For C4U A36U A40C G68A, the yeast fitness is at most 0.5. Under C4U C29U G50A G63A stands at most 0.5. Under C4U C24G A42C stands at most 0.5; under C4U C5G U28C A65G, 0.562; under C4U C5G C29U A65G, at most 0.5. For C4U C5U G9A G10A A15C C46A the value was 0.619; for C4U C31U G52C C61A, at most 0.5; for C4U A43C G51A G68U, 0.623.

C4U C5A U13A C31U C34U C66U: the yeast fitness is at most 0.5. Under C4U A36U U47C stands at most 0.5; under C4U C30A C55G, 0.549. For C4U C5A C60A C62U U64C G68A A69C, the yeast fitness is 0.579. Under C4U C29U A36U A65U stands 0.557; under C4U C24A C30G, 0.554. Under C4U C29G G38C stands 0.621. As to C4U C30G A36U, the yeast fitness stood at 0.563. For C4U A42C G51C A65G the value was 0.508; for C4U A70C, 0.989. Under C4U A70U stands 1.02; under C4U A20G A45U C61U C62G, 0.53; under C4U C24U A43G G51C U54C, at most 0.5. Under C4U C33A stands 0.724; under C4U C31G G38A C61A G63A, at most 0.5. As for C4U C22G G56A, the yeast fitness turned out to be 0.76. For C4U C22U C31U C60G A70G the value was 0.52; for C4U C34G C49G G68C, at most 0.5. Regarding C4U A21C U59C, the yeast fitness is at most 0.5. Under C4U C22A U35A C49G G63C stands at most 0.5. For the variant C4U C22A C27U A69U, the yeast fitness was 0.512. Under C4U C24A C55A C62U A65C stands at most 0.5. For C4U A36U G52A the value was at most 0.5. As to C4U C31A A37C G48A G58C, the yeast fitness is at most 0.5. Under C4U C11U A45C G48A G56C stands at most 0.5. For C4U C33A C49U U54G the value was at most 0.5; for C4U C24G A43G G63U U64A, at most 0.5. For C4U C11U G25C G41A U54C, the yeast fitness is at most 0.5.

As for C4U A36G G44C C49U, the yeast fitness amounted to 0.631. On to C4U C11U A57G, for which the yeast fitness came out at 0.684.

For the variant C4U C5U A37U C46U C61U C66U, the yeast fitness was at most 0.5. Under C4U A36U C55A stands 0.659.

As to C4U C24U A69C, the yeast fitness is 0.677. Take C4U A45U: the yeast fitness is 0.968. Under C4U A21C A42G stands at most 0.5; under C4U C22G, 0.943; under C4U C11U A65U, 0.669.

Regarding C4U C11A A37C A57G, the yeast fitness was at most 0.5. With C4U C24G U35C A57G, the yeast fitness was at most 0.5.

As for C4U C11A C46U, the yeast fitness was 0.661. For C4U C27G A45C C55U C66A the value was at most 0.5; for C4U C24U A36C C62G C66A, at most 0.5. Under C4U C11A U28G C31U G51C stands at most 0.5; under C4U C11A C27A C62A, at most 0.5; under C4U A42G A57U, 0.551. With C4U C5U G18A G25A C33U G48A G52A A69U, the yeast fitness is at most 0.5. With C4U A40U C66U, the yeast fitness is 0.762.

Take C4U C33A G41C C60U A65U A69U: the yeast fitness is at most 0.5.

On to C4U C27G U53A, for which the yeast fitness is at most 0.5. With C4U A43G C46U, the yeast fitness was 0.994. For C4U A43C G67A the value was 0.733; for C4U C33G U47G, 0.591. In the case of C4U A57C C61U A70U, the yeast fitness was at most 0.5. Turning to C4U A21U C66A, the yeast fitness was at most 0.5. In the case of C4U C5G U7C C24G A43C, the yeast fitness was at most 0.5.

Turning to C4U C30A G38C C61A, the yeast fitness was at most 0.5. Under C4U C31U C55G A70C stands at most 0.5; under C4U C27G A45C G58A C62G, at most 0.5.

In the case of C4U C27U U53G, the yeast fitness is at most 0.5. As to C4U A45C C55U G68C, the yeast fitness is at most 0.5. For C4U C27U A57U the value was 0.532; for C4U C11G C34U C55A A65U A70G, at most 0.5. For C4U C31G C55U G68C the value was at most 0.5; for C4U C34U G68C, at most 0.5; for C4U A36U G68A, at most 0.5. For C4U A21U A36G A43C C55U A65G the value was at most 0.5; for C4U C11U G25C G41A A57C G58A, at most 0.5. As to C4U A45G A57C, the yeast fitness was 0.585. As to C4U C27G A45C C55U G67C, the yeast fitness was at most 0.5.

On to C4U C33A U54G, for which the yeast fitness was at most 0.5.

As for C4U C27U A43G, the yeast fitness worked out at 0.649. For C4U C5G C60G the value was at most 0.5.

Take C4U C5G C27A: the yeast fitness is at most 0.5. Under C4U A42C A45G C49U C66A stands at most 0.5; under C4U C24U C31A G56C, 0.63.

For the variant C4U C5G U16C C24G A42C G58A, the yeast fitness was 0.571. As for C4U A20C C55G, the yeast fitness is at most 0.5. For C4U C30A A57G the value was 0.806; for C4U C5G A20G C29U G48C G63C, at most 0.5; for C4U A40G A42G A57C C66U, at most 0.5. C4U C5G U16C C24G A42C G56A: the yeast fitness is at most 0.5.

For C4U C5U A36U, the yeast fitness was determined as 0.625.
